Source: PubChem BioAssay (The Scripps Research Institute Molecular Screening Center)
Only some compounds are listed: those with a hit (about 2.5% of all), similar ones and a draw of the others.
OX1R antag-1: OX1R (human) antagonism; O43613; 1.8% of 330,000 active; inhibition, % at 6.6 µM; OX1R-expressing cells, FRET antagonist read-out; in the data active = inhibition mostly above about 38%, no sharp cut-off; inactive = mostly below about 40%;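 note: 0% = agonist challenge alone and 100% = reference antagonist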
Target sequence (O43613 whole entry, looked up): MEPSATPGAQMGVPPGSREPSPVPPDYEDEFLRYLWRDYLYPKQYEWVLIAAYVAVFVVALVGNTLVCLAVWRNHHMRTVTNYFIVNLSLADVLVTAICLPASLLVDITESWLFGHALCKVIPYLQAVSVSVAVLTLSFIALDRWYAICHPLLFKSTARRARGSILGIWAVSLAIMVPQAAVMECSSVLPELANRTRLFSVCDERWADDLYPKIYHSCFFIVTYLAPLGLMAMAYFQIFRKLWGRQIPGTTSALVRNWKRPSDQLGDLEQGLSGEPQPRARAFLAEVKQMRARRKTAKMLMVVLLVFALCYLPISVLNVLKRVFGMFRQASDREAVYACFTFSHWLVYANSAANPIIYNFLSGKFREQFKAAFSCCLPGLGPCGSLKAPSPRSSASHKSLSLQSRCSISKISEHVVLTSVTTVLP
OX1R antag-2: antagonists of human orexin 1 receptor. CHO/OX1R cells, Fluo-8 calcium fluorescence, orexin A. inhibition, % at 5 µM. 0.43% of 330,000 active;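 active = inhibition above its plate's threshold, mean inhibition of all tested compounds on the plate plus 3 SD, cut at about 37% in these data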;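 note: 0% = orexin A challenge wells and 100% = SB-334867-A antagonist wells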
TRPML3 agonist: activates the human TRPML3 channel | Q8TDD5 | HEK293 TRPML3-YFP, Fluo-8 calcium fluorescence; 100% = the carbachol control signal | activation, % at 3 µM | 0.29% of 220,000 active | AID 1448;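 active = activation above its plate's cutoff, the mean activation of the plate's test wells plus 3 SD, cut at about 12% in these data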;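 note: 0% = DMSO only wells and 100% = carbachol wells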
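system = HEK293 cells stably carrying human TRPML3-YFP | doses = one concentration, 3 µM nominal, 0.3% DMSO | timing = dye loading 1 h 37 °C then 30 min ambient, 125 s read | detection = Fluo-8 calcium dye fluorescence, ex 470-495, em 515-575 nm | benchmarks = high control carbachol 87 µM, low control DMSO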
zfTRPN1 agonist: activates the zebrafish TRPN1 channel. HEK293 zebrafish TRPN1-YFP, Fluo-8 calcium fluorescence; 100% = response to 87 µM carbachol. activation, % at 3 µM. 0.18% of 220,000 active. AID 1424;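 active = activation above its plate's cutoff, the mean activation of test wells on that plate plus 3 SD, cut at about 19% in these data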;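 note: 0% = DMSO alone and 100% = 87 µM carbachol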
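Material – zebrafish TRPN1-YFP in HEK293 cells · Doses – 3 µM single point · Schedule – dye 1 h 37 °C plus 30 min RT · Signal – Fluo-8 calcium fluorescence, excitation 470-495 nm, emission 515-575 nm · Read-out – % activation versus carbachol response · Control set – carbachol high, DMSO low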
CHO parental Ca: counter-screen: ATP calcium response change in parental CHO cells. parental CHO-K1, ATP-induced calcium, Fluo-8 fluorescence. inhibition, % at 5.6 µM. 0.63% of 330,000 active;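 active = inhibition above that plate's mean sample inhibition plus 3 SD, cut at about 26% in these data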;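 note: 0% = ATP-challenged DMSO wells and 100% = DMSO wells without ATP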
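Assay system: untransfected parental CHO cell line. Also added: ATP agonist challenge. Dosing: one dose, 5.6 µM nominal. Measured by: Fluo-8 fluorescence. Read-out: % inhibition. Benchmarks: ATP wells versus no-ATP DMSO wells. Repeats: no replicates.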
OX1R Fluo8 conf: confirmation of human orexin 1 receptor antagonists. shares compounds with OX1R antag-2. CHO/OX1R cells, orexin A calcium Fluo-8 fluorescence. inhibition, % at 5 µM. 38% of 1,100 active. AID 492963; in the data active = inhibition above about 29%;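 note: 0% = agonist challenge alone and 100% = reference antagonist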
CHO Ca counter: counter-screen for OX1R antagonists: effect in parental CHO cells | shares compounds with OX1R antag-2 | parental CHO-K1, ATP-induced calcium, Fluo-8 fluorescence | inhibition, % at 5.6 µM | 9.3% of 1,100 active;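 active = inhibition above a per-plate limit, the mean inhibition of that plate's test compounds plus 3 SD, cut at about 25% in these data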;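 note: 0% = ATP challenge with DMSO and 100% = DMSO without ATP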
* marks the source's active call; other numbers are inactive results; · = not tested or not shown.

SMILES	OX1R antag-1	OX1R antag-2	TRPML3 agonist	zfTRPN1 agonist	CHO parental Ca	OX1R Fluo8 conf	CHO Ca counter
CCNC(=O)Nc1cc(S(=O)(=O)Nc2ccc(OC)cc2)ccc1N1CCOCC1	11.5	41.0*	·	·	14.1	35.6*	75.0*
COc1ccc(CNC(=O)c2c(C)oc3c2C(=O)c2ccccc2C3=O)cc1	29.9	5.2	0.6	1.1	8.0	·	·
CC(C)CC(C(=O)OCC(=O)Nc1cccc(Cl)c1)N1C(=O)C2CC=CCC2C1=O (stereo not given)	25.4	8.3	-0.1	0.2	-14.1	·	·
Cc1ccc(N/N=C(\C#N)C(=N)N2CCCCC2)cc1	6.5	-6.1	0.8	-0.2	-1.6	·	·
Cc1c(C(=O)N2CCOCC2)sc2nc(-c3ccccc3)cn12	15.9	-13.2	0.5	-0.1	-2.9	·	·
COc1cc(SC#N)ccc1N=Cc1c(C)[nH]n(-c2ccc(Cl)cc2)c1=O	17.1	29.9	0.3	-0.8	17.8	·	·
S=c1[nH]nc(COc2ccc(Cl)cc2)n1Cc1ccco1	12.4	4.1	-1.0	-0.3	-0.7	·	·
CCOC(=O)c1c(NC(=O)C2C3CCC(O3)C2C(=O)O)sc2c1CCCC2 (stereo not given)	18.1	-18.9	1.2	-0.1	-5.9	·	·
Cc1cccc(NC(=O)C2CCCN2C(=O)Oc2ccccc2)c1C (stereo not given)	-0.1	33.6	0.2	0.3	-1.1	-3.9	-0.6
O=C(NNC(=O)c1ccc([N+](=O)[O-])cc1)c1ccc(F)cc1	61.5	5.6	·	·	-0.2	·	·
N#C/C(=C\Nc1ccc2c(c1)OCCO2)c1nc(-c2ccccc2)cs1	9.0	-6.6	-0.2	1.4	-3.8	·	·
CC1NC(=O)c2ccccc2-n2c1nc1cc(F)ccc1c2=O (stereo not given)	-2.1	-13.6	·	·	-4.9	·	·
O=C(CSc1nnnn1-c1ccc(O)cc1)c1cc2ccccc2o1	26.4	-0.5	-0.3	-0.1	-3.0	·	·
CC1=CC(C)(C)N(S(=O)(=O)c2ccc(C)cc2)c2ccc(C)cc21	23.3	40.4	0.8	-1.0	-0.3	-4.3	55.6*
COC(=O)[C@H](CC(C)C)NC(=O)Cn1cnc2c(SC)nc(N)nc21	-1.7	3.9	·	·	7.1	·	·
Cc1ccccc1-c1cc(C(=O)NCc2ccc(OC(F)(F)F)cc2)n(CC2CC(c3cccnc3)=NO2)n1 (stereo not given)	5.5	7.7	·	·	-3.6	·	·
COC(=O)CN(c1cccc(C)c1)S(=O)(=O)c1ccccc1	13.0	-17.3	·	·	-13.2	·	·
Cc1ccccc1OCCC(=O)Nc1cccc(S(=O)(=O)Nc2ccccc2Cl)c1	58.0	45.3*	0.6	-1.6	-4.7	25.8	-2.5
Cc1[nH]c2ccccc2c1/C=N/NC(=O)c1ccccc1	7.9	-8.3	·	·	-15.4	·	·
CC(=O)c1cccc(NC(=O)C(C)OC(=O)CCn2c(C)csc2=O)c1 (stereo not given)	1.6	-9.0	·	·	-11.2	·	·
CCN(Cc1ccccc1)C(=O)c1ccc(N(C)S(=O)(=O)c2ccc(C)cc2)cc1	21.4	-26.3	·	·	-14.9	·	·
C=CC(COCc1ccccc1)N([C@@H](Cc1ccccc1)C(=O)OC)S(=O)(=O)c1ccccc1Br (stereo not given in full)	11.3	80.1*	·	·	29.1	10.6	19.7
Cc1c(NS(=O)(=O)c2cccc(C(=O)O)c2)c(=O)n(-c2ccccc2)n1C	0.7	-12.6	·	·	-8.6	·	·
COc1ccc(C2=NOC(Cn3nc(C(=O)NCc4ccco4)cc3-c3ccccc3)C2)cc1 (stereo not given)	29.3	-12.6	·	·	-9.2	·	·
CC(=O)Nc1ccc(C2=NNC(=Nc3cccc(S(=O)(=O)N(C)C)c3)SC2)cc1	14.4	34.2*	0.4	0.7	-8.6	38.0*	-2.7
Cc1ccc(NC(=O)Cn2nc(C(=O)O)c3ccccc3c2=O)cc1S(=O)(=O)N1CCCCC1	13.7	40.9*	·	·	4.0	11.8	0.5
NS(=O)(=O)c1ccc(CCNC(=O)COC(=O)c2nc(Cl)ccc2Cl)cc1	-1.8	6.5	·	·	-7.8	·	·
CC(C)(C)NC(=O)NC(=O)COC(=O)CNC(=O)c1cc(Cl)cc([N+](=O)[O-])c1	68.3	-7.6	0.5	-0.5	-10.0	·	·
